According to ChEMBL document CHEMBL1143239, “The synthesis of bivalent 2beta-carbomethoxy-3beta-(3,4-dichlorophenyl)-8-heterobicyclo[3.2.1]octanes as probes for proximal binding sites on the dopamine and serotonin transporters” (Bioorg Med Chem, 2008):

Key:
[1] = biological target: Sodium-dependent dopamine transporter (Homo sapiens, UniProt Q01959); assay: Displacement of [3H]WIN-35428 from human DAT expressed in transfected cell membrane; type: cell membranes
Method in brief: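 Membranes from transfected cells stably expressing hDAT, labelled with [3H]WIN35,428 at 4 nM final, with serial drug dilutions made from DMSO stocks. Buffer Tris.HCl 50 mM, pH 7.4, NaCl 100 mM. Incubated 1 h at 22 °C. Filtered over 0.1% PEI-presoaked GF/B filters and counted. Nonspecific binding defined with 100 μM (-)-cocaine. IC50 reported as mean ± SEM of ≥3 experiments, each in triplicate.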

[2] = biological target: Sodium-dependent serotonin transporter (Homo sapiens, UniProt P31645); assay: Displacement of [3H]-citalopram from human SERT expressed in HEK293 cell membrane; type: cell membranes
Sodium-dependent serotonin transporter, sequence (P31645 whole entry): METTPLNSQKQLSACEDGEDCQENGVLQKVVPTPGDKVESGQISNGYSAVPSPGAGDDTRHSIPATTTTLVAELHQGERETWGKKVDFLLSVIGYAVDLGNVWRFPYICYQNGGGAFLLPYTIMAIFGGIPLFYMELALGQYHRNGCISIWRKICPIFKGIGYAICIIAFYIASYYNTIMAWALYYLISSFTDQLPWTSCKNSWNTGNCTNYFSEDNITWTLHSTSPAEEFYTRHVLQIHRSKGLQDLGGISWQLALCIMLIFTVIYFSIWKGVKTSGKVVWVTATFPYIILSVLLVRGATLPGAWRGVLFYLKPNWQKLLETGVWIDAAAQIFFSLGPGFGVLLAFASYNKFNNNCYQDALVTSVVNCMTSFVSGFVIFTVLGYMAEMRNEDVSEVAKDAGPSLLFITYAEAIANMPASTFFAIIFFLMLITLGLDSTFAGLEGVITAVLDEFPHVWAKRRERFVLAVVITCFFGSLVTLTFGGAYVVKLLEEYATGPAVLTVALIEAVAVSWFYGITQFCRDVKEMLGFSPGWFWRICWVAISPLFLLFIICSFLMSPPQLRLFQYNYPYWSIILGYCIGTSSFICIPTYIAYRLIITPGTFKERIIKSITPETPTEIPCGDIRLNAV
Method in brief: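 Competition binding on membranes of HEK-293 cells stably expressing SERT cDNA. [3H]citalopram fixed at 1 nM final, with a range of drug concentrations. Buffer Tris.HCl 50 mM, pH 7.4, NaCl 100 mM. Incubation 2 h at 0–4 °C, started by adding membranes. Rapid filtration through PEI-soaked GF/B filters, then scintillation counting. Nonspecific binding defined with 10 μM fluoxetine. IC50 reported as mean ± SEM of ≥3 experiments, each in triplicate.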

Sodium-dependent dopamine transporter, sequence (Q01959 whole entry): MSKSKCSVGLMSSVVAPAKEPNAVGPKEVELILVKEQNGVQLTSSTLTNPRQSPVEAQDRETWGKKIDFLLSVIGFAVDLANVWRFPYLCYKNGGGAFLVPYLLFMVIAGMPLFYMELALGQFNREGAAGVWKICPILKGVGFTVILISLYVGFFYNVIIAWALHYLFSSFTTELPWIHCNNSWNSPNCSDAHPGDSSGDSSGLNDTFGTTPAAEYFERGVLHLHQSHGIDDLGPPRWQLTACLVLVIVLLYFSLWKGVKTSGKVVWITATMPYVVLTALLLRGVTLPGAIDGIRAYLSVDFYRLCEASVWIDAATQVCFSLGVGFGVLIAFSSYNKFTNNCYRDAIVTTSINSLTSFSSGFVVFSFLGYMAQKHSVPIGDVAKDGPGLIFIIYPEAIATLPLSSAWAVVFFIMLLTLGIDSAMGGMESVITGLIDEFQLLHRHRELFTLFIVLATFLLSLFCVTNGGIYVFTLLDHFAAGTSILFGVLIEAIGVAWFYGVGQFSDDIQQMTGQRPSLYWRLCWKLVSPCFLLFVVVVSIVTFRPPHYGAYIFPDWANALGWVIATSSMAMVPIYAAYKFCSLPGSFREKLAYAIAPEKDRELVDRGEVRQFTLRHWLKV

| SMILES | IC50 [1] | IC50 [2] |
| --- | --- | --- |
| CN1C2CC[C@@H]1[C@@H](COC(=O)CCC(=O)OC[C@@H]1C3CCC(C[C@@H]1c1ccc(Cl)c(Cl)c1)S3)[C@@H](c1ccc(Cl)c(Cl)c1)C2 | 55 nM | 593 nM |
| O=C(CCC(=O)OC[C@@H]1C2CCC(C[C@@H]1c1ccc(Cl)c(Cl)c1)S2)OC[C@@H]1C2CCC(C[C@@H]1c1ccc(Cl)c(Cl)c1)S2 | 1540 nM | 2200 nM |
| CN1C2CCC1[C@@H](COC(=O)CCCCCCCCC(=O)OC[C@@H]1C3CCC(C[C@@H]1c1ccc(Cl)c(Cl)c1)N3C)[C@@H](c1ccc(Cl)c(Cl)c1)C2 | 31 nM | 17 nM |
| CN1C2CCC1[C@@H](COC(=O)CCC(=O)OC[C@@H]1C3CCC(C[C@@H]1c1ccc(Cl)c(Cl)c1)N3C)[C@@H](c1ccc(Cl)c(Cl)c1)C2 | 12 nM | 106 nM |
| CN1C2CCC1[C@@H](COC(=O)CCCCCCCCCCC(=O)OC[C@@H]1C3CCC(C[C@@H]1c1ccc(Cl)c(Cl)c1)N3C)[C@@H](c1ccc(Cl)c(Cl)c1)C2 | 115 nM | 140 nM |
| COC(=O)[C@@H]1C2CCC(C[C@@H]1c1ccc(Cl)c(Cl)c1)O2 (stereo not given in full) | 3.3 nM | 4.7 nM |
| COC(=O)[C@@H]1C2CCC(C[C@@H]1c1ccc(Cl)c(Cl)c1)S2 (stereo not given in full) | 2 nM | 3 nM |
| COC(=O)[C@@H]1C2CCC(C[C@@H]1c1ccc(Cl)c(Cl)c1)N2C (stereo not given in full) |  | 2.5 nM |
| CN1C2CCC1[C@@H](COC(=O)CCCCCCC(=O)OC[C@@H]1C3CCC(C[C@@H]1c1ccc(Cl)c(Cl)c1)N3C)[C@@H](c1ccc(Cl)c(Cl)c1)C2 | 11 nM | 31 nM |
| CN1C2CCC1[C@@H](COC(=O)CCCCC(=O)OC[C@@H]1C3CCC(C[C@@H]1c1ccc(Cl)c(Cl)c1)N3C)[C@@H](c1ccc(Cl)c(Cl)c1)C2 | 28 nM | 56 nM |
| CCCCCCC(=O)OC[C@H]1[C@@H](c2ccc(Cl)c(Cl)c2)CC2CC[C@H]1N2C | 8 nM | 53 nM |
| CN1C2CC[C@@H]1[C@@H](COC(=O)CCC(=O)OC[C@H]1[C@@H](c3ccc(Cl)c(Cl)c3)CC3CC[C@H]1O3)[C@@H](c1ccc(Cl)c(Cl)c1)C2 | 67 nM | 405 nM |
| O=C(CCC(=O)OC[C@@H]1C2CCC(C[C@@H]1c1ccc(Cl)c(Cl)c1)S2)OC[C@@H]1C2CCC(C[C@@H]1c1ccc(Cl)c(Cl)c1)O2 (stereo not given in full) | 2960 nM | 992 nM |
